Values belong to the molecule of their own block, whether it stands above or below them.
Tests used:
[1] = biological target: cytochrome P450 (CYP) 3A4 (Homo sapiens, UniProt P08684); assay: In vitro metabolism: enzyme responsible; format: in vitro ADME; details: in vitro studies
Probenecid = format: in vivo, human
Procedure, shortened: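 Two-treatment crossover in healthy subjects (18–60 y, BMI 18–32 kg/m2) with a 17-day washout. A 600 mg oral capsule dose was given alone or with probenecid 500 mg tablet, after fasting at least 8–10 h and for 4 h post-dose. Plasma was collected through 312 h and measured by LC-MS/MS. Ratios came from ANOVA of ln-transformed Cmax and AUC∞ with 90% CIs.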

[2] = Four phase I DDI studies overall; format: in vivo, human
Procedure, shortened: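 Across four crossover studies, healthy subjects received a single 600 mg oral dose fasted. Tmax came from plasma LC-MS/MS profiles, with BLQ values set to zero or missing by position. Safety covered adverse events, physical examination, vital signs, 12-lead ECG and laboratory tests. The investigator graded severity and causality. Analysis was descriptive over all subjects dosed at least once.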

Solubility versus pH = format: physicochemical; details: dependence on pH
OAT1 = biological target: T1, OAT1 (Homo sapiens, UniProt Q4U2R8); assay: In vitro OAT1 substrate assessment; format: in vitro ADME; details: in vitro data
T1 sequence (Q4U2R8 1-563): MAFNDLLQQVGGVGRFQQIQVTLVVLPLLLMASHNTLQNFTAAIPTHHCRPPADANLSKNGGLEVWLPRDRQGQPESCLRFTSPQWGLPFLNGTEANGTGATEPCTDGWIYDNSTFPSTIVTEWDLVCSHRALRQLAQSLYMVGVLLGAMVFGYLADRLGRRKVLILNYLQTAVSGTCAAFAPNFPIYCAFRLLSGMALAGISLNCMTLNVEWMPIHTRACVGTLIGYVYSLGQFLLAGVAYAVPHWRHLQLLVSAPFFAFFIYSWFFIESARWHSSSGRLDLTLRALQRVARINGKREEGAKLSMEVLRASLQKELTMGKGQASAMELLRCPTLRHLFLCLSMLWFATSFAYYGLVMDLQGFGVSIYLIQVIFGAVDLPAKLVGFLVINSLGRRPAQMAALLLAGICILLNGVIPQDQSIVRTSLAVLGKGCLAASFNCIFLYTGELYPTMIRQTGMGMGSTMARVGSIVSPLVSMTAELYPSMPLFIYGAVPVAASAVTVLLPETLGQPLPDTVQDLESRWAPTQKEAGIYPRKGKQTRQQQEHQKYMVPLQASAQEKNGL

Rifampin = format: in vivo, human
Procedure, shortened: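 Crossover in healthy adults (18–60 y, BMI 18–30 kg/m2) with a 10-day washout. Single oral 600 mg dose given alone or with rifampin 600 mg (2 × 300 mg capsules), taken with 240 mL water after at least 8–10 h fasting and 4 h further fasting. Plasma was measured by LC-MS/MS (30–3750 ng/mL). ANOVA (treatment, period, sequence, subject within sequence) on log Cmax/AUC∞ gave 90% CIs.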

UGT1A4 = biological target: T2, UGT1A4 (Homo sapiens, UniProt P22310); assay: UGT substrate / metabolite formation; format: in vitro ADME; details: generates ZAAD-1006a
T2 sequence (P22310 29-534): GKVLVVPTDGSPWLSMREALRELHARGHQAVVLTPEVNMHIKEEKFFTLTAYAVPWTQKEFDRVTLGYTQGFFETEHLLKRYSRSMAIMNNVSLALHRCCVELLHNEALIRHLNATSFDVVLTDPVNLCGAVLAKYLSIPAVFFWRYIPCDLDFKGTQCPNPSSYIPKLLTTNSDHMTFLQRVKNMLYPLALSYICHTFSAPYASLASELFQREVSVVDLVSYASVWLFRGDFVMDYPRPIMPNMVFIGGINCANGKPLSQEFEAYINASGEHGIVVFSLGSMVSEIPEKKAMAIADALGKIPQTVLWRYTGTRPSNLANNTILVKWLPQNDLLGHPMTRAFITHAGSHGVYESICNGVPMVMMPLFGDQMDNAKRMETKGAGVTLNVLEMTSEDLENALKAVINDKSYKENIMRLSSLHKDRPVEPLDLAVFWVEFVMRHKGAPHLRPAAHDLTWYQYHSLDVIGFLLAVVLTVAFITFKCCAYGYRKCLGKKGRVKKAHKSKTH

Esomeprazole = format: in vivo, human; details: for AUC(0-inf) / Cmax: human, plasma, oral, Geometric LS mean, ANOVA
Procedure, shortened: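 Healthy adults (18–60 y, BMI 18–30 kg/m2) in an open-label randomized two-period crossover with a 10-day washout. Single 600 mg oral dose (3 × 200 mg capsules) alone or with esomeprazole 40 mg, fasted at least 8–10 h plus 4 h post-dose. Plasma was assayed by LC-MS/MS (30–3750 ng/mL). ANOVA on ln Cmax/AUC∞ gave 90% CIs of geometric LS mean ratios.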

CYP3A4 = CYP3A4 (Homo sapiens, UniProt P08684); assay: In vitro mechanism-based inactivation of CYP3A4; format: biochemical
CYP3A4, sequence (P08684 whole entry): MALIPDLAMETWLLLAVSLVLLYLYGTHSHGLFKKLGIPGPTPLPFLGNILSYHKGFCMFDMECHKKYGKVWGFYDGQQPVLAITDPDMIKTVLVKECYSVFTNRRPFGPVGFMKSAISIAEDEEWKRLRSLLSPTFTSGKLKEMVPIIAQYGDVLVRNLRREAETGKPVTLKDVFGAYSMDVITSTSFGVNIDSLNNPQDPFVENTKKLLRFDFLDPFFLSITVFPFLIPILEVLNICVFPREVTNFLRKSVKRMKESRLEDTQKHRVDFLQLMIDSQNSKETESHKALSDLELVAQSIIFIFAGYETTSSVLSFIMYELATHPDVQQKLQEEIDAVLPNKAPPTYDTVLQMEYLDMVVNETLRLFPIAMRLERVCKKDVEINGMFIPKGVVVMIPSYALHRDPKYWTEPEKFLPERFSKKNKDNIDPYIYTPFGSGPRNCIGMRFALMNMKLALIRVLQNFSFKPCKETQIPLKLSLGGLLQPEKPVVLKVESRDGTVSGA

Itraconazole = format: in vivo, human
Procedure, shortened: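 Healthy adults (18–60 y) in a two-treatment crossover with a 10-day washout. Single 600 mg oral dose given alone or with itraconazole 200 mg oral solution, with overnight fast (at least 8–10 h) and 4 h post-dose fast. Sampling extended to 312 h. Plasma was quantified by validated LC-MS/MS. ANOVA of log-transformed Cmax and AUC∞ gave two-sided 90% CIs of geometric LS mean ratios.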

[3] = co-administration with probenecid, healthy subjects ref 12; cited from earlier work
[4] = pexidartinib + probenecid vs pexidartinib alone
[5] = co-administered with rifampin vs alone
[6] = pexidartinib + rifampin vs pexidartinib alone
[7] = co-administered with esomeprazole vs alone
[8] = pexidartinib + esomeprazole vs pexidartinib alone
[9] = co-administered with itraconazole vs alone
[10] = pexidartinib + itraconazole vs pexidartinib alone

cytochrome P450 (CYP) 3A4, sequence (P08684 whole entry): as above

- effect on Cmax (Probenecid; co-administered with probenecid vs alone): unchanged
- AUC∞, Geometric LS mean ratio (90% CI) (Probenecid; [4]): 159.8 (143.4–178.0) %
- Cmax, Geometric LS mean ratio (90% CI) (Probenecid; [4]): 105.8 (92.4–121.0) %
- Tmax ([2]; human, plasma, oral): 2 to 3 h
- solubility (Solubility versus pH): decreases as pH increases
- substrate for OAT1 (OAT1): not a substrate for OAT1
- decrease in AUC∞ (Rifampin; [5]): ~63%
- decrease in Cmax (Rifampin; [5]): approximately 33%
- AUC∞, Geometric LS mean ratio (90% CI) (Rifampin; [6]): 37.0 (30.6–44.8) %
- Cmax, Geometric LS mean ratio (90% CI) (Rifampin; [6]): 67.1 (53.1–84.8) %
- UGT1A4 substrate (UGT1A4): substrate of the UGT1A4 enzyme
- decrease in AUC∞ (Esomeprazole; [7]): ~47%
- decrease in Cmax (Esomeprazole; [7]): approximately 55%
- AUC(0-inf) (Esomeprazole; 600 mg, pexidartinib alone): 104000 ng·h/mL
- Cmax (Esomeprazole; 600 mg, pexidartinib alone): 6430 ng/mL
- AUC(0-inf) (Esomeprazole; pexidartinib + esomeprazole): 55400 ng·h/mL
- Cmax (Esomeprazole; pexidartinib + esomeprazole): 2920 ng/mL
- AUC∞, Geometric LS mean ratio (90% CI) (Esomeprazole; [8]): 53.1 (47.4–59.3) %
- Cmax, Geometric LS mean ratio (90% CI) (Esomeprazole; [8]): 45.4 (36.8–55.9) %
- KI (inactivation) (CYP3A4): 4.01 µM
- kinact (CYP3A4): 0.000377 s⁻¹
- increase in AUC∞ (Itraconazole; [9]): ~73%
- increase in Cmax (Itraconazole; [9]): approximately 48%
- AUC∞, Geometric LS mean ratio (90% CI) (Itraconazole; [10]): 173.0 (160.7–186.3) %
- Cmax, Geometric LS mean ratio (90% CI) (Itraconazole; [10]): 148.3 (127.8–172.0) %
SMILES: FC(F)(F)c1ccc(CNc2ccc(Cc3c[nH]c4ncc(Cl)cc34)cn2)cn1 [Pexidartinib]
- enzyme responsible for metabolism [1]: cytochrome P450 (CYP) 3A4 as the main enzyme
- subjects who experienced a TEAE (Probenecid; N = 16): Eight
- subjects with TEAE considered study drug related (Probenecid; in vivo): four
- severity of treatment-emergent adverse events (TEAEs) ([2]; all four studies): grade 1 or 2
- subjects who experienced a TEAE (Rifampin; grade 1 diarrhea): single
- subjects who experienced a TEAE (Itraconazole; N = 16): nine
- subjects with TEAE assessed as related to the study drug (Itraconazole; pexidartinib or itraconazole): seven

SMILES: CCCc1nc(C(C)(C)O)c(C(=O)O)n1Cc1ccc(-c2ccccc2-c2nnn[nH]2)cc1 [olmesartan]
- increase in AUC [3]: approximately 50%

Source: paper PMC9652259 (Clinical Pharmacokinetics, 2022)
